Test results as given in ChEMBL document CHEMBL1177856, “Synthesis and cytotoxic activity of fluorinated analogues of Goniothalamus lactones. Impact of fluorine on oxidative processes” (Eur J Med Chem, 2010).

Tests used:
KB [1] = assay: Cytotoxicity against human KB cells after 24 hrs; format: functional, cell-based
Method in brief: (§1)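 Cell growth inhibition assay on human cancer lines KB, MCF-7, HT29, HepG2 and A549. IC50 is defined as the concentration that inhibits cell growth by 50%.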

MCF7 [2] = assay: Cytotoxicity against human MCF7 cells after 24 hrs; format: functional, cell-based; conditions: MCF7, 24 h; method in brief: as §1
HT-29 [3] = assay: Cytotoxicity against human HT-29 cells after 24 hrs; format: functional, cell-based; conditions: HT-29, 24 h; method in brief: as §1
HepG2 [4] = assay: Cytotoxicity against human HepG2 cells after 24 hrs; format: functional, cell-based; conditions: HepG2, 24 h; method in brief: as §1
A549 [5] = assay: Cytotoxicity against human A549 cells after 24 hrs; format: functional, cell-based; conditions: A549, 24 h; method in brief: as §1
P388 = assay: Cytotoxicity against mouse P388 cells; format: functional, cell-based
WEHI-164 = assay: Cytotoxicity against mouse WEHI164 cells; format: functional, cell-based
[6] = Cytotoxicity against human Hep3B cells; format: functional, cell-based, Hep 3B2
MDA-MB-231 = assay: Cytotoxicity against human MDA-MB-231 cells; format: functional, cell-based
KB [7] = assay: Cytotoxicity against human KB cells after 24 hrs
A549 [8] = assay: Cytotoxicity against human A549 cells after 24 hrs; conditions: A549, 24 h
MCF7 [9] = assay: Cytotoxicity against human MCF7 cells after 24 hrs; conditions: MCF7, 24 h
HepG2 [10] = assay: Cytotoxicity against human HepG2 cells after 24 hrs; conditions: HepG2, 24 h
HT-29 [11] = assay: Cytotoxicity against human HT-29 cells after 24 hrs; conditions: HT-29, 24 h

Compound	IC50 (KB [1]) [µM]	IC50 (MCF7 [2]) [µM]	IC50 (HT-29 [3]) [µM]	IC50 (HepG2 [4]) [µM]	IC50 (A549 [5]) [µM]	IC50 (P388) [µM]	IC50 (WEHI-164) [µM]	IC50 [6] [µM]	IC50 (MDA-MB-231) [µM]	IC50 (KB [7]) [µM]	IC50 (A549 [8]) [µM]	IC50 (MCF7 [9]) [µM]	IC50 (HepG2 [10]) [µM]	IC50 (HT-29 [11]) [µM]
O=C1C=C[C@H](O)[C@H]([C@H](O)[C@H](OC(=O)/C=C/C(F)(F)F)c2ccccc2)O1	1.4	1.6	4.5	1.8	3									
O=C1C=CCC(/C=C/c2ccccc2)O1 (racemic)	3	3.5	10.1	2.4	9.1	3.8	8.5	5.4	5.4					
O=C1C=CCC(/C=C/C(F)(F)F)O1 (racemic)										> 10	> 10	> 10	> 10	> 10
O=C1C=CC[C@H](/C=C/c2ccccc2)O1 [GONIOTHALAMIN]		4.5		1.6		3.8	8.5	5.4	5.4					
O=C1C=C[C@H](O)[C@H]([C@H](O)[C@H](OC(=O)/C=C/c2ccccc2)c2ccccc2)O1 [HOWIINOL A]	0.9	1.1	2.6	1.6	1.5									
